Experimental data: ChEMBL document CHEMBL4340559, “Design and synthesis of functionalized coumarins as potential anti-austerity agents that eliminates cancer cells' tolerance to nutrition starvation” (Bioorg Med Chem Lett, 2019)
Calls of active or inactive are those of the source. No cut-off for these calls is given here.

How the values were obtained:
PANC-1 [1] = assay: Cytotoxic activity against human PANC1 cells in nutrient-rich medium measured after 24 hrs by WST8 assay; assay type: cell-based; conditions: panc-1, 24 h
PANC-1 [2] = assay: Antiausteritic activity against human PANC1 cells in nutrient-deprived medium measured after 24 hrs by WST8 assay; assay type: functional
PANC-1 [3] = assay: Inhibition of colony formation in human PANC1 cells at 25 uM in the nutrient rich DMEM media treated for 24 hrs followed by compound washout and subsequent incubation for 10 days by crystal violet staining based assay relative to untreated control; assay type: functional
Summary of the method: (§1)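 PANC-1 cells were exposed 24 h to 12.5, 25 or 50 μM in nutrient-rich DMEM. Medium was then replaced with fresh DMEM and cells grown 10 d to form colonies. Read-out was the average area occupied by colonies relative to untreated control wells. Three replications; significance set at p < 0.05 versus control.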

PANC-1 [4] = assay: Antiausteritic activity against human PANC1 cells in nutrient deprived medium assessed as rupture of cell membrane at 1.25 uM after 24 hrs by ethidium bromide/acridine orange staining based phase contrast microscopic method; assay type: functional
Summary of the method: (§2)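 PANC-1 cells exposed 24 h in nutrient-deprived medium (NDM) alongside untreated control, then stained with ethidium bromide/acridine orange. AO enters all cells and fluoresces green. EB enters only dead or dying cells and fluoresces red. Cells were scored by fluorescence colour and morphology.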

PANC-1 [5] = assay: Antiausteritic activity against human PANC1 cells in nutrient deprived medium assessed as leakage of cellular contents into culture media at 1.25 uM after 24 hrs by ethidium bromide/acridine orange staining based phase contrast microscopic method; assay type: functional, cell-based; summary of the method: as §2
PANC-1 [6] = assay: Antiausteritic activity against human PANC1 cells in nutrient deprived medium assessed as plasma blebbing at 1.25 uM after 24 hrs by ethidium bromide/acridine orange staining based phase contrast microscopic method; assay type: functional, cell-based; summary of the method: as §2
PANC-1 [7] = assay: Antiausteritic activity against human PANC1 cells in nutrient deprived medium assessed as cell shrinkage at 5 uM measured at 7 hrs by automated time-lapse microscopic method; assay type: functional, cell-based
Summary of the method: (§3)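 PANC-1 cells in NDM were held in a stage-top incubator with 5 μM compound, with untreated NDM control run alongside. Images were captured every 10 min for 24 h. Mobility, shrinkage and death were followed over time.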

PANC-1 [8] = assay: Inhibition of colony formation in human PANC1 cells at 12.5 to 50 uM in the nutrient rich DMEM media treated for 24 hrs followed by compound washout and subsequent incubation for 10 days by crystal violet staining based assay; assay type: functional, cell-based; summary of the method: as §1
PANC-1 [9] = assay: Antiausteritic activity against human PANC1 cells in nutrient deprived medium assessed as inhibition of cell mobility at 5 uM measured within 4 hrs by automated time-lapse microscopic method; assay type: functional, cell-based; summary of the method: as §3
PANC-1 [10] = assay: Inhibition of colony formation in human PANC1 cells at 50 uM in the nutrient rich DMEM media treated for 24 hrs followed by compound washout and subsequent incubation for 10 days by crystal violet staining based assay relative to untreated control; assay type: functional; summary of the method: as §1
PANC-1 [11] = assay: Inhibition of colony formation in human PANC1 cells at 12.5 uM in the nutrient rich DMEM media treated for 24 hrs followed by compound washout and subsequent incubation for 10 days by crystal violet staining based assay relative to untreated control; assay type: functional; summary of the method: as §1
PANC-1 [12] = assay: Antiausteritic activity against human PANC1 cells in nutrient deprived medium assessed as appearance of rounded cells at 1.25 uM after 24 hrs by ethidium bromide/acridine orange staining based phase contrast microscopic method; assay type: functional, cell-based; summary of the method: as §2
PANC-1 [13] = assay: Antiausteritic activity against human PANC1 cells in nutrient deprived medium assessed as cell death at 5 uM measured at 13 to 20 hrs by automated time-lapse microscopic method; assay type: functional, cell-based; summary of the method: as §3

O=C(NCCCC1CCCCC1)c1cc2ccc(O)cc2oc1=O was tested, and the Activity (PANC-1 [1]) was “Non-Toxic” and the PC50 (PANC-1 [2]) was 2.19 µM.

With O=C(NCCCc1ccccc1)c1cc2c(O)cccc2oc1=O the Activity (PANC-1 [1]) was “Non-Toxic” and the PC50 (PANC-1 [2]) was >100 µM.

For O=C(NCCCc1ccc(Cl)cc1)c1cc2ccc(O)cc2oc1=O, the Activity (PANC-1 [1]) was “Non-Toxic” and the PC50 (PANC-1 [2]) was 0.51 µM.

In the case of O=C(NCCCc1cccc(Cl)c1)c1cc2ccc(O)cc2oc1=O, the Activity (PANC-1 [1]) is reported as “Non-Toxic” and the PC50 (PANC-1 [2]) is reported as 3.92 µM.

For O=C(NCCCc1ccccc1Cl)c1cc2ccc(O)cc2oc1=O, the Activity (PANC-1 [1]) was “Non-Toxic” and the PC50 (PANC-1 [2]) was 12.6 µM.

With O=C(NCCCc1cccc(Cl)c1Cl)c1cc2ccc(O)cc2oc1=O the Activity (PANC-1 [1]) was “Non-Toxic” and the PC50 (PANC-1 [2]) was 7.48 µM.

O=C(NCCCc1ccccc1)c1cc2ccccc2oc1=O was tested, and the Activity (PANC-1 [1]) was “Non-Toxic” and the PC50 (PANC-1 [2]) was >100 µM.

In the case of O=C(NCCCc1ccccc1)c1cc2cccc(O)c2oc1=O, the Activity (PANC-1 [1]) is reported as “Non-Toxic” and the PC50 (PANC-1 [2]) is reported as 3.28 µM.

In the case of O=C(NCCCc1ccccc1)c1cc2ccc(O)cc2oc1=O, the inhibition at 25 µM (PANC-1 [3]) is reported as 11%, the Activity (PANC-1 [1]) is reported as “Non-Toxic” and the Activity (PANC-1 [4]) is reported as “Active”. For the same molecule, the Activity (PANC-1 [5]) was “Active”, the Activity (PANC-1 [6]) was “Active” and the Activity (PANC-1 [7]) was “Active”. For the same molecule, the inhibition (PANC-1 [8]) was “Dose-dependent effect”, the Activity (PANC-1 [9]) was “Active” and the inhibition at 50 µM (PANC-1 [10]) was 19%. The inhibition at 12.5 µM (PANC-1 [11]) was 8%, the Activity (PANC-1 [12]) was “Active” and the Activity (PANC-1 [13]) was “Active”. It also gave a PC50 (PANC-1 [2]) of 0.44 µM.

For O=C(NCCc1ccccc1)c1cc2ccc(O)cc2oc1=O, the Activity (PANC-1 [1]) was “Non-Toxic” and the PC50 (PANC-1 [2]) was >100 µM.

In the case of O=C(NCc1ccccc1)c1cc2ccc(O)cc2oc1=O, the Activity (PANC-1 [1]) is reported as “Non-Toxic” and the PC50 (PANC-1 [2]) is reported as >100 µM.

O=C(NCCCc1ccccc1)c1cc2cc(O)ccc2oc1=O was tested, and the Activity (PANC-1 [1]) was “Non-Toxic” and the PC50 (PANC-1 [2]) was >100 µM.

In the case of O=C(NCCCc1ccc(Cl)cc1Cl)c1cc2ccc(O)cc2oc1=O, the Activity (PANC-1 [1]) is reported as “Non-Toxic” and the PC50 (PANC-1 [2]) is reported as 3.45 µM.

In the case of O=C(NCCCCc1ccccc1)c1cc2ccc(O)cc2oc1=O, the Activity (PANC-1 [1]) is reported as “Non-Toxic” and the PC50 (PANC-1 [2]) is reported as 4.7 µM.
